How the values were obtained:
[1] = system: Rattus norvegicus; assay: Evaluated for the effects on the gastric emptying rates of phenol red semisolid meal through the stomach in rats, at a dose of 2.0 mg/Kg administered perorally.; format: functional
Procedure, shortened: (§1)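 Mice or rats fasted 18 h. Compound suspended in 0.5% tragacanth given orally 60 min before a gavaged meal of 0.05% phenol red in 1.5% aqueous methylcellulose (0.2 mL/mouse, 1.5 mL/rat). Animals killed 15 min later; phenol red left in stomach measured (Scarpignato method). Emptying expressed as % enhancement over tragacanth-control mean; Duncan's multiple range test.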

[2] = system: Mus musculus; assay: Evaluated for the effects on the gastric emptying rates of phenol red semisolid meal through the stomach in mouse, at a dose of 2 mg/kg administered perorally; format: functional; conditions: route oral; procedure, shortened: as §1
[3] = system: Rattus norvegicus; assay: Evaluated for the effects on the gastric emptying rates of phenol red semisolid meal through the stomach in rats, at a dose of 2.0 mg/kg administered perorally; format: functional; conditions: route oral; procedure, shortened: as §1
[4] = system: Rattus norvegicus; assay: Evaluated for the effects on the gastric emptying rates of phenol red semisolid meal through the stomach in rats, at a dose of 10.0 mg/kg administered perorally; format: functional; conditions: route oral; procedure, shortened: as §1
[5] = system: Rattus norvegicus; assay: Evaluated for the effects on the gastric emptying rates of resin pellets solid meal through the stomach in rats, at a dose of 5.0 mg/kg administered perorally; format: functional; conditions: route oral
Procedure, shortened: (§2)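 Rats fasted 18 h. Compound suspended in 0.5% tragacanth given orally 30 min before 40 resin pellets (Amberlite IRA-93, 1-mm) are delivered into the stomach by tube. Animals killed 1 h later and pellets remaining in the stomach counted (Jacoby method). Result given as % enhancement over tragacanth-control mean; Duncan's multiple range test.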

[6] = system: Rattus norvegicus; assay: Evaluated for the effects on the gastric emptying rates of phenol red semisolid meal through the stomach in rats, at a dose of 5.0 mg/kg administered perorally; format: functional; conditions: route oral; procedure, shortened: as §1
[7] = system: Mus musculus; assay: Evaluated for the effects on the gastric emptying rates of phenol red semisolid meal through the stomach in mouse, at a dose of 0.5 mg/kg administered perorally; format: functional; conditions: route oral; procedure, shortened: as §1
[8] = target: D(2) dopamine receptor (Canis lupus familiaris) (UniProt Q9GJU1); assay: Evaluated for the dopamine D2 receptor antagonistic activity (antagonism of the apomorphine-induced emesis in dogs) at a dose of 3.0 mg/kg administered perorally (po).; format: functional, organism-based; design: dose 3 mg/kg
Procedure, shortened: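 Male beagle dogs (10-16 kg), groups of three to six, pretreated with test compound; 2 h later apomorphine hydrochloride 0.3 mg/kg s.c.; emetic episodes counted over 1 h. Modified Janssen method.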

[9] = system: Rattus norvegicus; assay: Evaluated for the effects on the gastric emptying rates of resin pellets solid meal through the stomach in rats, at a dose of 2.0 mg/kg administered perorally; format: functional; conditions: route oral; procedure, shortened: as §2
[10] = system: Rattus norvegicus; assay: Evaluated for the effects on the gastric emptying rates of phenol red semisolid meal through the stomach in rats, at a dose of 0.5 mg/kg administered perorally; format: functional; conditions: route oral; procedure, shortened: as §1
[11] = system: Mus musculus; assay: Evaluated for the effects on the gastric emptying rates of phenol red semisolid meal through the stomach in mouse, at a dose of 5 mg/kg administered perorally; format: functional; conditions: route oral; procedure, shortened: as §1
[12] = system: Mus musculus; assay: Evaluated for the effects on the gastric emptying rates of phenol red semisolid meal through the stomach in mouse, at a dose of 1 mg/kg administered perorally; format: functional; conditions: route oral; procedure, shortened: as §1
[13] = system: Mus musculus; assay: Evaluated for the effects on the gastric emptying rates of phenol red semisolid meal through the stomach in mouse, at a dose of 2 mg/kg administered perorally (po); (p<0.01); format: functional; procedure, shortened: as §1

D(2) dopamine receptor (Canis lupus familiaris), sequence (Q9GJU1 whole entry): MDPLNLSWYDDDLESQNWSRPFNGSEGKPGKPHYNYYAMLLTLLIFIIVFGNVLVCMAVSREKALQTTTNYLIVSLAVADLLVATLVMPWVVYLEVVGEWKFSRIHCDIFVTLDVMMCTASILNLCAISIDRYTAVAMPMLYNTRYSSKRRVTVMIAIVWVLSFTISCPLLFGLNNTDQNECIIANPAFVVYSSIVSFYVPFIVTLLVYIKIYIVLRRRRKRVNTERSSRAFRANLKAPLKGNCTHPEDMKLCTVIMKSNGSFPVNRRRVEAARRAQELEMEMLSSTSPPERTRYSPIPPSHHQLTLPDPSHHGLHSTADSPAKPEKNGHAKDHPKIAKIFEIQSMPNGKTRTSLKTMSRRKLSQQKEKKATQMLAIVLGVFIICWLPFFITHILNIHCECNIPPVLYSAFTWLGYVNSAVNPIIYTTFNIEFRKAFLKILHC

O=C(NCC1CN(Cc2ccccc2)CCO1)c1c(F)c(F)c(F)c(F)c1F.O=C(O)C(=O)O (stereo unspecified)
GE [1]: 9%

CCOc1ccc(S(N)(=O)=O)cc1C(=O)NCC1CN(Cc2ccccc2)CCO1 (stereo unspecified)
GE [1]: 19%

COc1cc(C(=O)NCC2CN(Cc3ccccc3)CCO2)cc(OC)c1OC.O=C(O)C(=O)O (stereo unspecified)
GE [1]: 11%

Nc1cc(O)c(C(=O)NCC2CN(Cc3ccccc3)CCO2)cc1Cl.O (stereo unspecified)
GE [1]: 36%

O=C(NCC1CN(Cc2ccccc2)CCO1)c1ccc2c(c1)OCO2.O=C(O)/C=C/C(=O)O (stereo unspecified)
GE [1]: 34%

COc1cc(N(C)C)c(Cl)cc1C(=O)NCC1CN(Cc2ccccc2)CCO1.O=C(O)/C=C/C(=O)O (stereo unspecified)
GE [2]: 43%
GE [3]: 52%
GE [4]: 49%
GE [5]: 5%
GE [6]: 47%
GE [7]: 7%
inhibition [8]: 0%
GE [9]: 15%
GE [10]: 27%
GE [11]: 43%
GE [12]: 33%

COc1c(Cl)cc(Cl)c(OC)c1C(=O)NCC1CN(Cc2ccccc2)CCO1 (stereo unspecified)
GE [1]: 4%

CNc1cc(OC)c(C(=O)NCC2CN(Cc3ccccc3)CCO2)cc1Cl.O=C(O)/C=C/C(=O)O (stereo unspecified)
GE [1]: 14%

CC(=O)Nc1cc(O)c(C(=O)NCC2CN(Cc3ccccc3)CCO2)cc1Cl (stereo unspecified)
GE [1]: 11%

CCSc1ccc(S(N)(=O)=O)cc1C(=O)NCC1CN(Cc2ccccc2)CCO1 (stereo unspecified)
GE [1]: 27%

CCOc1cc(N)c(Cl)cc1C(=O)NCCCC1CN(Cc2ccccc2)CCO1 (stereo unspecified)
GE [1]: 18%

COc1cc(NC(C)=O)ccc1C(=O)NCC1CN(Cc2ccccc2)CCO1.O (stereo unspecified)
GE [1]: 24%

CCN(CC)c1cc(OC)c(C(=O)NCC2CN(Cc3ccccc3)CCO2)cc1Cl.O=C(O)C(=O)O (stereo unspecified)
GE [1]: 21%

CN(C)c1c(Cl)cc(C(=O)NCC2CN(Cc3ccccc3)CCO2)c(O)c1Cl.O=C(O)C(=O)O (stereo unspecified)
GE [1]: 14%

COc1cc(N)c(Cl)cc1C(=O)N(C)CC1CN(Cc2ccccc2)CCO1.O=C(O)/C=C/C(=O)O (stereo unspecified)
GE [1]: 15%

COc1cc(N)c(Cl)cc1C(=O)NC1CCN(CCCOc2ccc(F)cc2)CC1OC (stereo unspecified) [CISAPRIDE]
GE [2]: 36%
GE [3]: 47%
GE [4]: 43%
GE [6]: 50%
GE [7]: 24%
GE [10]: 14%
GE [11]: 38%
GE [12]: 29%

COc1cc(N)c(Cl)cc1C(=O)OCC1CN(Cc2ccccc2)CCO1 (stereo unspecified)
GE [1]: 17%

CCOc1cc(N)c(Cl)cc1C(=O)NCC1CN(Cc2ccccc2)CCO1.O (stereo unspecified)
GE [13]: 52%
GE [3]: 54%
GE [4]: 49%
GE [5]: 76%
GE [6]: 56%
GE [7]: 35%
inhibition [8]: 5%
GE [9]: 58%
GE [10]: 34%
GE [11]: 38%
GE [12]: 23%

COc1ccccc1C(=O)NCC1CN(Cc2ccccc2)CCO1.O=C(O)/C=C/C(=O)O (stereo unspecified)
GE [1]: 17%

Source: ChEMBL document CHEMBL1124766, “Novel benzamides as selective and potent gastric prokinetic agents. 1. Synthesis and structure-activity relationships of N-[(2-morpholinyl)alkyl]benzamides” (1990)
